Measurements taken from ChEMBL document CHEMBL1126811, “Fluorinated and iodinated dopamine agents: D2 imaging agents for PET and SPECT” (J Med Chem, 1993).

Experiments:
Rattus norvegicus [1] = experiment: Biodistribution of radioligand [125I]FIDA1 in muscle of rat after 60 minutes after an intravenous injection is given (average of 3 rats); format: ADME, organism-based, Muscle tissue; settings: in vivo, 1 h
Method in brief: (§1)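 Male Sprague–Dawley rats (225–300 g) were given 0.2 mL saline containing the radioiodinated ligand (8–10 μCi) into the femoral vein under ether anesthesia. They were killed at set times by cardiac excision. Organs were weighed and γ-counted against diluted aliquots of the injected dose and expressed as % dose/organ. Blood and muscle were taken as 7% and 40% of body weight. Three rats were used per point.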

Rattus norvegicus [2] = experiment: Biodistribution of radioligand [125I]-FIDA1 in heart of rat after 120 minutes after an intravenous injection is given (average of 3 rats); format: ADME, organism-based; settings: in vivo, 2 h; method in brief: as §1
Rattus norvegicus [3] = experiment: Biodistribution of radioligand [125I]FIDA1 in muscle of rat after 2 minutes after an intravenous injection is given (average of 3 rats); format: ADME, organism-based, Muscle tissue; settings: in vivo; method in brief: as §1
Rattus norvegicus [4] = experiment: Biodistribution of radioligand [125I]FIDA1 in liver of rat after 60 minutes after an intravenous injection is given (average of 3 rats); format: ADME, organism-based; settings: in vivo, 1 h; method in brief: as §1
Rattus norvegicus [5] = experiment: Biodistribution of radioligand [125I]FIDA1 in kidney of rat after 120 minutes after an intravenous injection is given (average of 3 rats); format: ADME, organism-based; settings: in vivo, 2 h; method in brief: as §1
Rattus norvegicus [6] = experiment: Biodistribution of radioligand [125I]FIDA1 in blood of rat after 30 minutes after an intravenous injection is given (average of 3 rats); format: ADME, organism-based; settings: in vivo, 0.5 h; method in brief: as §1
Rattus norvegicus [7] = experiment: Biodistribution of radioligand [125I]-FIDA1 in liver of rat after 2 minutes after an intravenous injection is given (average of 3 rats); format: ADME, organism-based; settings: in vivo; method in brief: as §1
Rattus norvegicus [8] = experiment: Uptake of radioligand [125I]FIDA1 by cortex in rat after 2 minutes after an intravenous injection is given (average of 3 rats); format: ADME, organism-based; settings: in vivo
Method in brief: (§2)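 Male Sprague–Dawley rats (225–300 g) under ether anesthesia received radioiodinated tracer (8–10 μCi in 0.2 mL saline) into the femoral vein. They were killed by cardiac excision at set times. Cortex, striatum, hippocampus and cerebellum were dissected, weighed and gamma-counted. Results are % dose/gram against diluted injected dose.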

Rattus norvegicus [9] = experiment: Uptake of radioligand [125I]FIDA1 by cerebellum in rat after 60 minutes after an intravenous injection is given (average of 3 rats); format: ADME, organism-based; settings: in vivo, 1 h; method in brief: as §2
Rattus norvegicus [10] = experiment: Biodistribution of radioligand [125I]FIDA1 in liver of rat after 120 minutes after an intravenous injection is given (average of 3 rats); format: ADME, organism-based; settings: in vivo, 2 h; method in brief: as §1
Rattus norvegicus [11] = experiment: Biodistribution of radioligand [125I]FIDA1 in spleen of rat after 60 minutes after an intravenous injection is given (average of 3 rats); format: ADME, organism-based; settings: in vivo, 1 h; method in brief: as §1
Rattus norvegicus [12] = experiment: Biodistribution of radioligand [125I]FIDA1 in heart of rat after 2 minutes after an intravenous injection is given (average of 3 rats); format: ADME, organism-based; settings: in vivo; method in brief: as §1
Rattus norvegicus [13] = experiment: Biodistribution of radioligand [125I]FIDA1 in thyroid of rat after 60 minutes after an intravenous injection is given (average of 3 rats); format: ADME, organism-based, Thyroid gland; settings: in vivo, 1 h; method in brief: as §1
Rattus norvegicus [14] = experiment: Uptake of radioligand [125I]FIDA1 by striatum in rat after 60 minutes after an intravenous injection is given (average of 3 rats); format: ADME, organism-based; settings: in vivo, 1 h; method in brief: as §2
Rattus norvegicus [15] = experiment: Uptake of radioligand [125I]FIDA1 by cerebellum in rat after 120 minutes after an intravenous injection is given (average of 3 rats); format: ADME, organism-based; settings: in vivo, 2 h; method in brief: as §2
Rattus norvegicus [16] = experiment: Biodistribution of radioligand [125I]FIDA1 in skin of rat after 120 minutes after an intravenous injection is given (average of 3 rats); format: ADME, organism-based, Zone of skin; settings: in vivo, 2 h; method in brief: as §1
Rattus norvegicus [17] = experiment: Biodistribution of radioligand [125I]FIDA1 in thyroid of rat after 120 minutes after an intravenous injection is given (average of 3 rats); format: ADME, organism-based, Thyroid gland; settings: in vivo, 2 h; method in brief: as §1
Rattus norvegicus [18] = experiment: Biodistribution of radioligand [125I]FIDA1 in blood of rat after 2 minutes after an intravenous injection is given (average of 3 rats); format: ADME, organism-based; settings: in vivo; method in brief: as §1
Rattus norvegicus [19] = experiment: Uptake of radioligand [125I]-FIDA1 by cortex in rat after 120 minutes after an intravenous injection is given (average of 3 rats); format: ADME, organism-based; settings: in vivo, 2 h; method in brief: as §2
Rattus norvegicus [20] = experiment: Biodistribution of radioligand [125I]FIDA1 in lung of rat after 120 minutes after an intravenous injection is given (average of 3 rats); format: ADME, organism-based; settings: in vivo, 2 h; method in brief: as §1
Rattus norvegicus [21] = experiment: Biodistribution of radioligand [125I]FIDA1 in kidney of rat after 60 minutes after an intravenous injection is given (average of 3 rats); format: ADME, organism-based; settings: in vivo, 1 h; method in brief: as §1
Rattus norvegicus [22] = experiment: Biodistribution of radioligand [125I]FIDA1 in skin of rat after 2 minutes after an intravenous injection is given (average of 3 rats); format: ADME, organism-based, Zone of skin; settings: in vivo; method in brief: as §1
Rattus norvegicus [23] = experiment: Biodistribution of radioligand [125I]FIDA1 in heart of rat after 60 minutes after an intravenous injection is given (average of 3 rats); format: ADME, organism-based; settings: in vivo, 1 h; method in brief: as §1
Rattus norvegicus [24] = species: Rattus norvegicus; experiment: Dissociation constant was determined; format: ADME, organism-based
Method in brief: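 Rat striatal membrane homogenate (40–60 μg protein) incubated with 125I-labeled ligand ± competitors in 0.2 mL assay buffer, 15 min at 37 °C with stirring. Filtered on protamine-pretreated (0.2%) GF/B filters, washed with cold 50 mM Tris-HCl pH 7.4, gamma-counted. Nonspecific binding defined with 10 μM (+)-butaclamol. Scatchard and competition data fitted by iterative nonlinear least squares.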

Rattus norvegicus [25] = experiment: Biodistribution of radioligand [125I]FIDA1 in lung of rat after 2 minutes after an intravenous injection is given (average of 3 rats); format: ADME, organism-based; settings: in vivo; method in brief: as §1
Rattus norvegicus [26] = experiment: Uptake of radioligand [125I]FIDA1 by striatum in rat after 2 minutes after an intravenous injection is given (average of 3 rats); format: ADME, organism-based; settings: in vivo; method in brief: as §2
Rattus norvegicus [27] = experiment: Biodistribution of radioligand [125I]FIDA1 in brain of rat after 120 minutes after an intravenous injection is given (average of 3 rats); format: ADME, organism-based; settings: in vivo, 2 h; method in brief: as §1
Rattus norvegicus [28] = experiment: Biodistribution of radioligand [125I]-FIDA1 in kidney of rat after 2 minutes after an intravenous injection is given (average of 3 rats); format: ADME, organism-based; settings: in vivo; method in brief: as §1
Rattus norvegicus [29] = experiment: Uptake of radioligand [125I]FIDA1 by striatum in rat after 120 minutes after an intravenous injection is given (average of 3 rats); format: ADME, organism-based; settings: in vivo, 2 h; method in brief: as §2
Rattus norvegicus [30] = experiment: Biodistribution of radioligand [125I]FIDA1 in kidney of rat after 30 minutes after an intravenous injection is given (average of 3 rats); format: ADME, organism-based; settings: in vivo, 0.5 h; method in brief: as §1
Rattus norvegicus [31] = experiment: Uptake of radioligand [125I]FIDA1 by cortex in rat after 60 minutes after an intravenous injection is given (average of 3 rats); format: ADME, organism-based; settings: in vivo, 1 h; method in brief: as §2
Rattus norvegicus [32] = experiment: Biodistribution of radioligand [125I]FIDA1 in spleen of rat after 120 minutes after an intravenous injection is given (average of 3 rats); format: ADME, organism-based; settings: in vivo, 2 h; method in brief: as §1
Rattus norvegicus [33] = experiment: Biodistribution of radioligand [125I]FIDA1 in spleen of rat after 2 minutes after an intravenous injection is given (average of 3 rats); format: ADME, organism-based; settings: in vivo; method in brief: as §1
Rattus norvegicus [34] = experiment: Biodistribution of radioligand [125I]FIDA1 in brain of rat after 2 minutes after an intravenous injection is given (average of 3 rats); format: ADME, organism-based; settings: in vivo; method in brief: as §1
Rattus norvegicus [35] = experiment: Biodistribution of radioligand [125I]FIDA1 in brain of rat after 60 minutes after an intravenous injection is given (average of 3 rats); format: ADME, organism-based; settings: in vivo, 1 h; method in brief: as §1
Rattus norvegicus [36] = experiment: Biodistribution of radioligand [125I]FIDA1 in thyroid of rat after 2 minutes after an intravenous injection is given (average of 3 rats); format: ADME, organism-based, Thyroid gland; settings: in vivo; method in brief: as §1
Rattus norvegicus [37] = experiment: Biodistribution of radioligand [125I]FIDA1 in skin of rat after 60 minutes after an intravenous injection is given (average of 3 rats); format: ADME, organism-based, Zone of skin; settings: in vivo, 1 h; method in brief: as §1

| SMILES | Dose/organ (Rattus norvegicus [1]) [%] | Dose/organ (Rattus norvegicus [2]) [%] | Dose/organ (Rattus norvegicus [3]) [%] | Dose/organ (Rattus norvegicus [4]) [%] | Dose/organ (Rattus norvegicus [5]) [%] | Dose/organ (Rattus norvegicus [6]) [%] | Dose/organ (Rattus norvegicus [7]) [%] | Dose/g (Rattus norvegicus [8]) [%] | Dose/g (Rattus norvegicus [9]) [%] | Dose/organ (Rattus norvegicus [10]) [%] | Dose/organ (Rattus norvegicus [11]) [%] | Dose/organ (Rattus norvegicus [12]) [%] | Dose/organ (Rattus norvegicus [13]) [%] | Dose/g (Rattus norvegicus [14]) [%] | Dose/g (Rattus norvegicus [15]) [%] | Dose/organ (Rattus norvegicus [16]) [%] | Dose/organ (Rattus norvegicus [17]) [%] | Dose/organ (Rattus norvegicus [18]) [%] | Dose/g (Rattus norvegicus [19]) [%] | Dose/organ (Rattus norvegicus [20]) [%] | further results |
| --- | --- | --- | --- | --- | --- | --- | --- | --- | --- | --- | --- | --- | --- | --- | --- | --- | --- | --- | --- | --- | --- |
| COc1cc(I)cc(C(=O)NC[C@@H]2CCCN2Cc2ccc(F)cc2)c1OC | 4.21 | 0.03 | 11.14 | 10.44 | 0.42 | 0.87 | 19.41 | 0.63 | 0.03 | 5.71 | 0.14 | 1.38 | 0.03 | 0.37 | 0.01 | 5.75 | 0.03 | 2.08 | 0.01 | 0.15 | Dose/organ (Rattus norvegicus [21]): 1.38%; Dose/organ (Rattus norvegicus [22]): 6.08%; Dose/organ (Rattus norvegicus [23]): 0.06%; Kd (Rattus norvegicus [24]): 0.02 nM; Dose/organ (Rattus norvegicus [25]): 7.82%; Dose/g (Rattus norvegicus [26]): 0.59%; Dose/organ (Rattus norvegicus [27]): 0.05%; Dose/organ (Rattus norvegicus [28]): 6.77%; Dose/g (Rattus norvegicus [29]): 0.23%; Dose/organ (Rattus norvegicus [30]): 2.96%; Dose/g (Rattus norvegicus [31]): 0.04%; Dose/organ (Rattus norvegicus [32]): 0.05%; Dose/organ (Rattus norvegicus [33]): 1.19%; Dose/organ (Rattus norvegicus [34]): 0.98%; Dose/organ (Rattus norvegicus [35]): 0.1%; Dose/organ (Rattus norvegicus [36]): 0.07%; Dose/organ (Rattus norvegicus [37]): 8.56% |
| CCN1CCC[C@H]1CNC(=O)c1cc(I)cc(OC)c1OCCF | 1.96 | 0.01 | 11.83 | 7.08 | 0.11 | 1.91 | 20.46 | 0.25 | 0.006 | 2.24 | 0.05 | 0.81 | 0.04 | 0.175 | 0.0016 | 0.75 | 0.03 | 3.76 | 0.0014 | 0.04 | Dose/organ (Rattus norvegicus [21]): 0.39%; Dose/organ (Rattus norvegicus [22]): 8.19%; Dose/organ (Rattus norvegicus [23]): 0.03%; Kd (Rattus norvegicus [24]): 0.13 nM; Dose/organ (Rattus norvegicus [25]): 6.53%; Dose/g (Rattus norvegicus [26]): 0.3%; Dose/organ (Rattus norvegicus [27]): 0.02%; Dose/organ (Rattus norvegicus [28]): 6.18%; Dose/g (Rattus norvegicus [29]): 0.095%; Dose/organ (Rattus norvegicus [30]): 1.42%; Dose/g (Rattus norvegicus [31]): 0.013%; Dose/organ (Rattus norvegicus [32]): 0.01%; Dose/organ (Rattus norvegicus [33]): 0.7%; Dose/organ (Rattus norvegicus [34]): 0.41%; Dose/organ (Rattus norvegicus [35]): 0.05%; Dose/organ (Rattus norvegicus [36]): 0.07%; Dose/organ (Rattus norvegicus [37]): 1.76% |
